Test results from ChEMBL document CHEMBL4823269, “Acyclic nucleoside phosphonates with 2-aminothiazole base as inhibitors of bacterial and mammalian adenylate cyclases” (Eur J Med Chem, 2021).

Key:
[1] = system: J774.A1; test: Cytotoxicity against mouse J774.A1 cells assessed as reduction in cell viability at 10 uM measured after 5 hrs by Cell TiterGlo Luminescent assay relative to control; type: cell-based; settings: j774.a1, 5 h
[2] = Inhibition of Bordetella pertussis ACT by cell free assay
In short: (§1)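 Run cell-free on the bacterial enzyme, with the phosphono diphosphate forms (nucleoside triphosphate analogues) added directly rather than the bisamide prodrugs; an IC50 was obtained.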

[3] = Inhibition of Bordetella pertussis ACT exposed to mouse J774.A1 cells assessed as inhibition of ACT-induced cAMP accumulation cells pretreated for 5 hrs measured after 30 mins followed by enzyme addition by immunoassay; type: cell-based
[4] = target: T1, Calmodulin-sensitive adenylate cyclase (Bacillus anthracis, UniProt P40136); test: Inhibition of Bacillus anthracis edema factor by cell free assay; in short: as §1
T1 sequence (P40136 whole entry): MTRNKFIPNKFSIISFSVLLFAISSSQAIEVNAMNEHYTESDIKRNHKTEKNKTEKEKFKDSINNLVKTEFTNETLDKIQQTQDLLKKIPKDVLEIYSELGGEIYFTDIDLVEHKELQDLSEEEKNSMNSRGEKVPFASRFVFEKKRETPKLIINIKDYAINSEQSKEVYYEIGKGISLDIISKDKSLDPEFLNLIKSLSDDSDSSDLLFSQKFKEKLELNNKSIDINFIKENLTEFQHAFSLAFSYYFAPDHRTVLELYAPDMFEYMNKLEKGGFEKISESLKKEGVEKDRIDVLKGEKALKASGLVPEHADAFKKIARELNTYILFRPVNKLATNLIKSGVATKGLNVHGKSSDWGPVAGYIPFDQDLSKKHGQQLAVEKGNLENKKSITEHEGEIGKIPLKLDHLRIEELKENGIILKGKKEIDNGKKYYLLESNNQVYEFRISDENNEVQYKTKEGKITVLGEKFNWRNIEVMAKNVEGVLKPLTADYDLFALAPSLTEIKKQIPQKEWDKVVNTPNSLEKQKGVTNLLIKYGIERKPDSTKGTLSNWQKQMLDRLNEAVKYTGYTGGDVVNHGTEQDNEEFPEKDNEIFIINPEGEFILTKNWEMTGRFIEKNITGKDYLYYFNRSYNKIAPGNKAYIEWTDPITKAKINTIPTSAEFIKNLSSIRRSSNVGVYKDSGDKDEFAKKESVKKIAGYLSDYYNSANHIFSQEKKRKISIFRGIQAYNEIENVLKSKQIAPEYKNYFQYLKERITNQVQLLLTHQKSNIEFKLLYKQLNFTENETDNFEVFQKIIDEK

SMILES | Activity [1] [%] | IC50 [2] [nM] | IC50 [3] [nM] | IC50 [4] [nM]
CCCCOc1cccc(-c2sc(N)nc2CCOCP(=O)(N[C@@H](Cc2ccccc2)C(=O)OC(C)C)N[C@@H](Cc2ccccc2)C(=O)OC(C)C)c1 | 35 |  |  | 
CNC(=O)c1ccc(-c2sc(N)nc2CCOCP(=O)(O)OP(=O)(O)OP(=O)(O)O)cc1 |  | 37.4 |  | 
CC(C)OC(=O)[C@H](Cc1ccccc1)NP(=O)(COCCc1nc(N)sc1-c1ccccc1OCc1ccccc1)N[C@@H](Cc1ccccc1)C(=O)OC(C)C | 115 |  | > 10000 | 
CC(C)OC(=O)[C@H](Cc1ccccc1)NP(=O)(COCCc1nc(N)sc1-c1cccc(F)c1)N[C@@H](Cc1ccccc1)C(=O)OC(C)C | 99 |  |  | 
CC(C)Cc1sc(N)nc1-c1ccc(P(=O)(O)OP(=O)(O)OP(=O)(O)O)o1 |  | 16000 |  | 5060
Nc1nc(CCOCP(=O)(O)OP(=O)(O)OP(=O)(O)O)c(-c2ccccc2OCc2ccccc2)s1 |  | 184 |  | 7810
CC(C)OC(=O)[C@H](Cc1ccccc1)NP(=O)(COCCc1csc(N)n1)N[C@@H](Cc1ccccc1)C(=O)OC(C)C | 72 |  | > 10000 | 
Nc1nc(CCOCP(=O)(O)OP(=O)(O)OP(=O)(O)O)c(-c2cccc(OCc3ccccc3)c2)s1 |  | 192 |  | 
CC(C)OC(=O)[C@H](Cc1ccccc1)NP(=O)(COCCc1nc(N)sc1-c1cccnc1)N[C@@H](Cc1ccccc1)C(=O)OC(C)C | 99 |  | 2620 | 
CC(C)Oc1ccc(-c2sc(N)nc2CCOCP(=O)(O)OP(=O)(O)OP(=O)(O)O)cc1 |  | 185 |  | 
CC(C)Cc1sc(N)nc1-c1ccc(P(=O)(O)N[C@@H](Cc2ccccc2)C(=O)OC(C)C)o1 | 86 |  | 14200 | 
CNC(=O)c1cccc(-c2sc(N)nc2CCOCP(=O)(N[C@@H](Cc2ccccc2)C(=O)OC(C)C)N[C@@H](Cc2ccccc2)C(=O)OC(C)C)c1 | 106 |  | 8450 | 
Nc1nc(CCOCP(=O)(O)OP(=O)(O)OP(=O)(O)O)c(-c2cccc(F)c2)s1 |  | 313 |  | 
CNC(=O)c1ccc(-c2sc(N)nc2CCOCP(=O)(N[C@@H](Cc2ccccc2)C(=O)OC(C)C)N[C@@H](Cc2ccccc2)C(=O)OC(C)C)cc1 | 99 |  |  | 
CC(C)OC(=O)[C@H](Cc1ccccc1)NP(=O)(COCc1csc(N)n1)N[C@@H](Cc1ccccc1)C(=O)OC(C)C | 83 |  | > 10000 | 
COc1ccc(-c2sc(N)nc2CCOCP(=O)(N[C@@H](Cc2ccccc2)C(=O)OC(C)C)N[C@@H](Cc2ccccc2)C(=O)OC(C)C)c(C)c1 | 57 |  | 1160 | 
CNS(=O)(=O)c1cccc(-c2sc(N)nc2CCOCP(=O)(N[C@@H](Cc2ccccc2)C(=O)OC(C)C)N[C@@H](Cc2ccccc2)C(=O)OC(C)C)c1 | 99 |  |  | 
CC(C)Cc1sc(N)nc1-c1ccc(P(=O)(NC(Cc2ccccc2)C(=O)OC(C)C)N[C@@H](Cc2ccccc2)C(=O)OC(C)C)o1 (stereo not given in full) | 88 |  | 2120 | 
CC(C)OC(=O)[C@H](Cc1ccccc1)NP(=O)(COCCc1nc(N)sc1-c1cccc(OCc2ccccc2)c1)N[C@@H](Cc1ccccc1)C(=O)OC(C)C | 72 |  |  | 
CC(C)OC(=O)[C@H](Cc1ccccc1)NP(=O)(COCCc1nc(N)sc1-c1ccc(OC(C)C)cc1)N[C@@H](Cc1ccccc1)C(=O)OC(C)C | 81 |  |  | 
CNS(=O)(=O)c1ccc(-c2sc(N)nc2CCOCP(=O)(N[C@@H](Cc2ccccc2)C(=O)OC(C)C)N[C@@H](Cc2ccccc2)C(=O)OC(C)C)cc1 | 94 |  | > 10000 | 
CC(C)OC(=O)[C@H](Cc1ccccc1)NP(=O)(COCCn1cnc2c(N)ncnc21)N[C@@H](Cc1ccccc1)C(=O)OC(C)C | 93 |  | 150 | 
CC(C)OC(=O)[C@H](Cc1ccccc1)NP(=O)(COCCc1nc(N)sc1-c1ccccc1)N[C@@H](Cc1ccccc1)C(=O)OC(C)C | 112 |  |  | 
CC(C)OC(=O)[C@H](Cc1ccccc1)NP(=O)(COCc1nc(N)sc1-c1ccccc1)N[C@@H](Cc1ccccc1)C(=O)OC(C)C | 54 |  | 4680 | 
CC(C)OC(=O)[C@H](Cc1ccccc1)NP(=O)(COCCc1nc(N)sc1-c1cccc(OC(C)C)c1)N[C@@H](Cc1ccccc1)C(=O)OC(C)C | 44 |  | 1720 | 
CC(C)OC(=O)[C@H](Cc1ccccc1)NP(=O)(COCCc1nc(N)sc1Sc1ccccc1)N[C@@H](Cc1ccccc1)C(=O)OC(C)C | 36 |  | 930 | 
COc1cc(OC)cc(-c2sc(N)nc2CCOCP(=O)(N[C@@H](Cc2ccccc2)C(=O)OC(C)C)N[C@@H](Cc2ccccc2)C(=O)OC(C)C)c1 | 86 |  | 1430 | 
Nc1ncnc2c1ncn2CCOCP(=O)(O)OP(=O)(O)OP(=O)(O)O [ADEFOVIR DIPHOSPHATE] |  | 17.8 |  | 36
